# Experimental data gathered from unrelated publications.
# Compare with care: the assays were run in different laboratories.
# Target: Mu-type opioid receptor (OPRM1, Homo sapiens, UniProt P35372)
Compound,assay,test system,setting,quantity,result
COc1ccc2c(c1)O[C@H](c1ccc(OC)c(OC)c1)C[C@@H]2NC(=O)C1(c2ccc3c(c2)OC(F)(F)O3)CC1,cell-free assay,,10 µM,inhibition,6.01%
CC(C)N1CCC[C@H]1CNC(=O)c1cn(C2CCCC2)c(=O)c2c1c1ccccc1n2C,"ligand displacement, radioligand",,10 µM,inhibition,5%
c1ccc(C(NCCNC(c2ccccc2)c2ccccc2)c2ccccc2)cc1,ligand displacement,,10 µM,inhibition,21%
CC1=C(C#N)C(c2ccc3[nH]nc(C)c3c2)C(C#N)=C(C)N1,ligand displacement,,10 µM,inhibition,2.64%
CC1(C)SSC(C)(C)[C@@H](NC(=O)[C@@H](N)Cc2ccc(O)cc2)C(=O)NCC(=O)N[C@@H](Cc2ccccc2)C(=O)N2CCN(CC2)C(=O)[C@H](Cc2ccccc2)NC(=O)CNC(=O)[C@@H]1NC(=O)[C@@H](N)Cc1ccc(O)cc1,"cAMP, agonist, luciferase",HEK293,,Emax,86%
COCc1c(-c2cc3cc(C)cc(OC)c3s2)c2c(N)ncnn2c1CN1CCNC(=O)C1,"ligand displacement, radioligand",,10 µM,inhibition,31%
CC[C@@H]1CN2CC[C@@]3(O)C(=Nc4cccc(OC)c43)[C@@H]2C[C@@H]1/C(=C\OC)C(=O)OC,"β-arrestin recruitment, agonist",,,Emax,< 50%
C[C@H](C(=O)N[C@H]1COc2ccccc2[C@@H]1S(C)(=O)=O)c1ccc(F)cc1,ligand displacement,,10 µM,inhibition,-8%
CCCCC/C=C\C/C=C\C/C=C\C/C=C\CCCC(=O)O,"ligand displacement, radioligand",,"10 µM, cell membranes",inhibition,80%
CCN(CC)CCCC[C@H](NC(=O)[C@H](CC(C)C)NC(=O)[C@H](C)NC(=O)[C@H](Cc1ccccc1)NC(=O)c1ccc(C(C)(C)C)cc1)C(=O)N[C@@H](CO)C(=O)OC,"ligand displacement, radioligand",,10 µM,remaining binding,48.6%
COc1ccsc1CNCC[C@@]1(c2ccccn2)CCOC2(CCCC2)C1,"β-arrestin recruitment, agonist",HEK-293T,,Emax,< 5%
CN1CCN(c2cc(-c3ccncc3)c(-c3ccc4ccccc4c3)nn2)CC1,"calcium signal, agonist",OPRM1,12.5 µM,activation,0.3%
COc1ccsc1CNCC[C@@]1(c2ccccn2)CCOC2(CCCC2)C1,"β-arrestin recruitment, agonist",,,Emax,< 50%
Clc1ccc2c(C3CCN(CCc4c[nH]c5ccccc45)CC3)c[nH]c2c1,"ligand displacement, radioligand",,10 µM,inhibition,93%
CN(C)C(=O)Cn1cc(-c2nc(C3(c4ccc(-c5cnc(N)nc5)cc4)CC3)no2)cn1,cell-free assay,,10 µM,inhibition,12.6%
Nc1ncc(-c2nc(N3CCOCC3)nc(N3CCOCC3)n2)c(C(F)F)n1,"cell-free assay, radioligand",,10 µM,remaining signal,104%
